# Most compounds without a hit are left out; they make up all but 3.5% or so of the library.
# MITF act – activators of MITF-driven TRPM1 promoter reporter, primary screen, cell-based, SK-MEL-5, luciferase, single point | SK-MEL-5 TRPM1-promoter luciferase, 24 h; % of positive control, neutral wells = 0 | activation, % at 12.5 µM | 300,000 tested, 0.75% active | AID 588334, 2011;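 active = mean activation of at least 80% with every replicate also reaching 80%; inconclusive = mean reaches 80% but some replicate falls short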;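 also: 0% = neutral control wells and 100% = parthenolide positive control wells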
# HIV Env fusion – inhibitors of HIV-1 Env-driven cell-cell fusion, primary screen, HeLa-JRFL effector, CEM21 target cells, luciferase. 360,000 tested, 1.1% active. inhibition, % at 12.3 µM. AID 651610, 2012;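 active = mean replicate inhibition score of at least 50 and every replicate individually at or above 50; inconclusive = only one of the two criteria met; inactive = mean below 50 and not all replicates reaching 50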;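 also: 0% = plate neutral controls and 100% = maraviroc near 300 nM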
# Wnt act – Wnt/beta-catenin pathway activators, primary screen, cell-based, plate reader, single point; Wnt/beta-catenin reporter cell assay, activator; activation, % at 9.35 µM; 300,000 tested, 1.2% active; AID 743398, 2014; in the data active = activation above about 30%, passing the limit was not always enough; inconclusive = no clear call, values can overlap the other calls;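 also: 0% = neutral control wells and 100% = positive control wells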
# ERAP1 inh – human ERAP1 aminopeptidase inhibitors, primary screen, biochemical, single point, plate reader | Endoplasmic reticulum aminopeptidase 1 (Homo sapiens), Q9NZ08 | 340,000 tested, 0.15% active | recombinant ERAP1, Leu-AMC fluorescence, 60 min | inhibition, % at 10.7 µM;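 active = mean replicate inhibition of at least 30%, or all replicates individually reaching that 30% level; inactive = mean below 30% and not every replicate reaching it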;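 also: 0% = neutral control wells and 100% = L-leucinethiol positive control wells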
# Target sequence (Q9NZ08 whole entry, looked up): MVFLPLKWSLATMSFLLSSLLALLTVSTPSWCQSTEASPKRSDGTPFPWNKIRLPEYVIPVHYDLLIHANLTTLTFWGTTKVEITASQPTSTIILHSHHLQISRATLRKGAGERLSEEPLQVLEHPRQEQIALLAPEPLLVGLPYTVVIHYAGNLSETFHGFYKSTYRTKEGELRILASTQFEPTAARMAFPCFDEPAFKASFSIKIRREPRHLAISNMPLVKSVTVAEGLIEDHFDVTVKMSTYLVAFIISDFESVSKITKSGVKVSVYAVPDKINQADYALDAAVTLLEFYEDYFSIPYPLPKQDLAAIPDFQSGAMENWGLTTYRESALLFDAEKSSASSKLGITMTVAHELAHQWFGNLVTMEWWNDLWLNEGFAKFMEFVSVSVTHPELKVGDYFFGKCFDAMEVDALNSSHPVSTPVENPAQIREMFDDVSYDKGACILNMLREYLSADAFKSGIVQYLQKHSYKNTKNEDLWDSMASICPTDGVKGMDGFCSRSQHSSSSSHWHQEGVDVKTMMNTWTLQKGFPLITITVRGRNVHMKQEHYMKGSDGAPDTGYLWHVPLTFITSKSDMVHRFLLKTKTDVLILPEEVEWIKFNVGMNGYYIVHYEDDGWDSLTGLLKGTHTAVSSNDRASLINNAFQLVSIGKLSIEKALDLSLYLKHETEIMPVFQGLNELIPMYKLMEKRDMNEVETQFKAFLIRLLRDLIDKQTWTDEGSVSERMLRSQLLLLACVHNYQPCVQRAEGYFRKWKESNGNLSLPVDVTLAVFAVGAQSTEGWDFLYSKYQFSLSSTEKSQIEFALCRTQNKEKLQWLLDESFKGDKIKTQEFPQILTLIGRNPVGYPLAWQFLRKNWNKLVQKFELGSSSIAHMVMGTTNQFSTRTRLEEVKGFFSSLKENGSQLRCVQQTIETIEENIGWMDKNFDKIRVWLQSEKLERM
# Cneo AK release – Cryptococcus neoformans cell lysis inducers, primary screen, AK release luminescence, single concentration; C. neoformans lysis, adenylate kinase release luminescence, 4 h; normalised: neutral wells 0, clomiphene wells 100; lysis activity, % at 15 µM; 360,000 tested, 0.2% active; AID 651654, 2012;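 active = mean lysis activity across replicates of at least 80%, whatever share of replicates individually reach that level; inactive = mean lysis activity below 80%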
#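 read-out = cell lysis signal | test system = log-phase Cryptococcus neoformans yeast cells | input = cells at 5 × 10^6 per mL | medium = fresh YPD growth medium | signal = luminescent adenylate kinase detection reagent | timing = 4 h at 37 °C static, read 1 h later | dosing = single dose | controls = Clomiphene as positive lysis control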
# esBAF inh – Bmi1 luciferase reporter increase in mESCs, primary screen, esBAF inhibitor project, mouse ES cells, Bmi1 luciferase knock-in, single point | 350,000 tested, 2% active | reporter increase, % at 12.5 µM | 24 h; 100% = twice the neutral-well signal | AID 602393, 2012; in the data active = activation above about 40%; inconclusive = no clear call, values can overlap the other calls;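 also: 0% = median of the plate's neutral control wells and 100% = double that signal; a rise in the Bmi1 reporter signal indicates esBAF inhibition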
# * hit, by the source's call; ? = inconclusive; nt = no result shown; [ ] = remark or other dose.
SMILES,MITF act,HIV Env fusion,Wnt act,ERAP1 inh,Cneo AK release,esBAF inh
CCCNC(=O)Nc1ccc2c(c1)C(=O)N(C)C[C@@H](OC)[C@H](C)CN(C(=O)C1CC1)[C@H](C)CO2,nt,nt,nt,-2,11,2
CCCNC(=O)N[C@H]1C=C[C@H](CC(=O)NC2CCC2)O[C@@H]1CO,nt,2[16.7 µM],nt,-4,-3,1
COCC(=O)N1CCC2(CC1)CN(Cc1cc(F)ccc1F)[C@H](CO)c1c2c2ccc(OC)cc2n1C,nt,nt,nt,2,nt,nt
CSCCC(C(=O)N1CC2(C)CC1CC(C)(C)C2)N1C(=O)c2ccccc2C1=O (stereo unspecified),4,34*,-4,nt,-1,-3
c1ccc(CSc2ncn(-c3ccccc3)n2)cc1,75,nt,nt,nt,-5,45*
Cc1noc(C)c1NC(=O)Nc1ccc2c(c1)C(=O)N([C@H](C)CO)C[C@@H](C)[C@@H](CN(C)C(=O)Nc1ccccc1)OCCCC[C@@H](C)O2,nt,-5[16.7 µM],nt,0,4,4
COc1cc(NS(=O)(=O)c2ccc(NC(=S)NC(=O)/C=C/c3ccc(F)cc3)cc2)ncn1,-4,-7,41*,1,nt,-1
COc1ccc(/C=C/c2nc3sc4c(c3c(=O)o2)CCC4)cc1,-1,nt,nt,nt,-1,5
O=C(CCN1CCCCC1)NCC[C@H]1CC[C@@H](NS(=O)(=O)c2cccc(Cl)c2)[C@H](CO)O1,nt,5[16.7 µM],nt,-1,-8,2
COc1ccc(NC(=O)Nc2ccc3c(c2)C(=O)N([C@H](C)CO)C[C@H](C)[C@H](CN(C)C(=O)C2CCCCC2)OCCCC[C@@H](C)O3)cc1,nt,17[16.7 µM],nt,2,6,-2
CCOC(=O)c1ccc(NC(=O)Nc2cccc(C)n2)cc1,18,20,0,-8,-2,36
CO[C@H]1CN(C)C(=O)c2cc(NC(=O)c3cc(C)on3)ccc2OC[C@H](C)N(CC2CC2)C[C@H]1C,nt,14[16.7 µM],nt,nt,-1,-6
Cc1ccccc1NC(=O)c1ccc2c(c1)OCCO2,67,nt,nt,nt,-4,47*
COc1cc2sc3ccc(C#Cc4ccc(N)cc4)cc3c(=O)c2cc1OC,9,-23,-5,nt,7,1
CCN(C[C@H]1N[C@@](Cc2ccccc2)(C(=O)OC)[C@H]2C(=O)N(C)C(=O)[C@@H]12)S(=O)(=O)c1ccc(OC(F)(F)F)cc1,7,-40,-4,-4,1,-3
C[C@@H]1CN([C@H](C)CO)C(=O)c2cc(NC(=O)Nc3ccc(C(F)(F)F)cc3)ccc2O[C@H]1CN(C)C(=O)Nc1cccc2ccccc12,nt,13[16.7 µM],nt,nt,2,1
C[C@@H]1CN([C@H](C)CO)C(=O)c2cc(-c3ccc(F)cc3)cnc2O[C@H]1CN(C)CC1CCCCC1,nt,16[16.7 µM],nt,-12,106*,-2
COc1ccc(-c2oc3ccccc3c2C(=O)OCc2ccc(O)cc2)cc1,2,0,-2,-3,1,45*
CC1Sc2ccc(C(=O)Nc3ncccc3O)cc2NC1=O (stereo unspecified),38,-62,-2,-2,-10,-30
Cc1cccc(N/N=C/c2ccncc2)c1,129*,-62,13,7,0,37
C[C@H](CO)N1C[C@H](C)[C@H](CN(C)C)Oc2ccc(NC(=O)Nc3ccc(F)cc3)cc2C1=O,nt,nt,nt,0,-1,2
CCCC(=O)n1nc(-c2ccc(C)cc2)nc1NCc1ccco1,51,-8,47*,1,0,nt
CC(=O)Nc1nc(C)c(C(C)=O)s1,-6,-20,-2,nt,0,2
FC(F)(F)c1cccc(NC(=S)NCc2ccc(Cl)cc2)c1,0,64*,-13,nt,nt,nt
COc1cc(OC)nc(Nc2nc(C(N)CCc3ccccc3)cs2)n1 (stereo unspecified),nt,52,-1,10,0,-3
SMILES,MITF act,HIV Env fusion,Wnt act,ERAP1 inh,Cneo AK release,esBAF inh
O=C(C[C@H]1C=C[C@@H](NC(=O)Nc2ccc(F)cc2)[C@H](CO)O1)NCCN1CCCC1,nt,13[16.7 µM],nt,3,-6,4
O=C(Nc1nc(-c2ccccc2)cs1)c1ccccc1NS(=O)(=O)c1ccc(F)cc1,-69,64*,-25,nt,nt,nt
COc1cccc(C(=O)Nc2cc(NC(=O)c3ccco3)ccc2OC)c1,1,-29,-2,nt,-1,7
Cc1ccc(OCc2nc(-c3ccccc3)no2)c(C)c1,80,nt,nt,nt,nt,64*
C[C@H]1CCCCO[C@H](CN(C)C(=O)Nc2ccc(F)cc2)[C@@H](C)CN([C@@H](C)CO)C(=O)c2cc(NC(=O)Nc3ccc(F)cc3)ccc2O1,nt,62*[16.7 µM],nt,3,-1,-1
COc1cc(NC(=O)c2ccc3c(c2)OCO3)c2ncccc2c1,15,nt,nt,nt,-7,?
Cc1cc(Nc2ccccc2)nn1C(=O)c1ccccc1,-1,-7,1,nt,-31,-7
O=[N+]([O-])c1ccc(N=Nc2c(O)[nH]c3ccc(F)cc23)cc1,41,-94,20,-1,-1,73*
CO[C@H](CN(C)S(=O)(=O)c1ccc(Cl)cc1)[C@H](C)CN([C@H](C)CO)S(=O)(=O)c1cccc(Cl)c1,nt,56*[16.7 µM],nt,-5,-10,5
CC(=O)Oc1ccc2occ(-c3ccccc3)c2c1,36,2,6,-7,-2,47*
CC(C(=O)N1CCCCC1)n1sc2ccccc2c1=O (stereo unspecified),53,nt,nt,nt,-6,50*
c1ccc(N2CCN(c3ncnc4scc(-c5cccs5)c34)CC2)cc1,-10,82*,2,nt,-3,-1
COCc1nc(-c2ccc(-c3ccccc3)nc2OC)no1,nt,-295,49*,nt,-11,66*
Cc1cccc(C(=O)c2cnc3ccccc3c2-c2ccccc2)c1,1,73*,nt,nt,0,27
COc1ccc2nc(Nc3nc(C)c(C(C)=O)s3)sc2c1,69,-172,56*,nt,0,38
CCOC(=O)C1CCCc2c1[nH]c1ccc(Cl)cc21 (stereo unspecified),-8,9,-1,1,nt,nt
Cc1noc(C)c1NC(=O)N(C)C[C@H]1OCCCC[C@H](C)Oc2ccc(NC(=O)c3ccccc3)cc2C(=O)N([C@H](C)CO)C[C@@H]1C,nt,68*[16.7 µM],nt,3,-3,6
O=C(Nc1cnn(Cc2c(Cl)cccc2Cl)c1)c1ccc([N+](=O)[O-])cc1,29,-7,nt,nt,9,73*
COc1ccc2c3c([nH]c2c1)[C@H](CO)N(Cc1ccccc1F)CC31CCN(CC2CC2)CC1,nt,nt,nt,3,nt,nt
O=C(Nc1ccc(Cl)cc1)c1cccs1,58,-194,26,nt,-3,52*
Cc1ccc(S(=O)(=O)N[C@H]2C=C[C@@H](CC(=O)NC3CCCCC3)O[C@H]2CO)cc1,nt,-12[16.7 µM],nt,-5,58,13
CC1=NN(c2ccccc2)C(=O)/C1=C/c1c(O)n(-c2ccc(F)cc2)[nH]c1=O,14,-184,7,nt,-5,55*
CN(C)S(=O)(=O)c1cccc(COc2cccnc2[N+](=O)[O-])c1,3,-11,-2,0,1,-3

# High-throughput results (PubChem)
